According to ChEMBL document CHEMBL4052637, “Discovery and Characterization of R/S-N-3-Cyanophenyl-N'-(6-tert-butoxycarbonylamino-3,4-dihydro-2,2-dimethyl-2H-1-benzopyran-4-yl)urea, a New Histone Deacetylase Class III Inhibitor Exerting Antiproliferative Activity against Cancer Cell Lines” (J Med Chem, 2017):
The source made the active and inactive calls. No cut-off for these calls is given here.

Tests used:
A2780 = experiment: Antiproliferative activity against human A2780 cells after 72 hrs by MTT assay; type: functional, cell-based
Procedure, shortened: (§1)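 MTT assay: cells in RPMI 1640 with 10% heat-inactivated FCS at 37 °C and 5% CO2 were seeded 24 h before treatment. They were exposed 72 h to compound at 0.01–100 μM, with DMSO as solvent.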

U-251 = experiment: Growth inhibition of human U251 cells after 48 hrs by SRB assay; type: functional; settings: U-251, 48 h
NCI-H460 = experiment: Growth inhibition of human NCI-H460 cells after 48 hrs by SRB assay; type: functional; settings: NCI-H460, 48 h
[1] = target: T1, NAD-dependent protein deacetylase sirtuin-2 (Homo sapiens) (UniProt Q8IXJ6); experiment: Inhibition of SIRT2 in human U373 cells assessed as increase of alpha-tubulin acetylation at 5 uM after 8 hrs by Western blotting method relative to control; type: cell-based
T1 sequence (whole entry): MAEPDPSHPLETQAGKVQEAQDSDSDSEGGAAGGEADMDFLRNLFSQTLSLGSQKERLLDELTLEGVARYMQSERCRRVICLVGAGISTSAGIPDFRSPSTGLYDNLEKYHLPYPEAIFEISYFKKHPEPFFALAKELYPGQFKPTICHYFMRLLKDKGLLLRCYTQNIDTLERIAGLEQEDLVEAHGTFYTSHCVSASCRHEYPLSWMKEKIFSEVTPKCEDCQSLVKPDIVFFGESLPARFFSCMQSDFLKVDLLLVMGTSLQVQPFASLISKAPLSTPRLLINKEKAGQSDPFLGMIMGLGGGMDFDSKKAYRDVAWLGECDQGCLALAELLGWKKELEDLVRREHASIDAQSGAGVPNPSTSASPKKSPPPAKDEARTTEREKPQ

NCI-H322M = experiment: Growth inhibition of human NCI-H322M cells after 48 hrs by SRB assay; type: functional
Hs 683 [2] = experiment: Inhibition of spheroid forming capacity of human Hs683 cells assessed as decrease in surface area of tumor spheroids at 5 to 10 uM treated for 24 hrs measured after 96 hrs by bright field microscopic method; type: functional, cell-based
Procedure, shortened: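 Spheroids formed from 1 × 10^3 cells in 25 μL. Cells were pretreated 24 h with compound then left untreated 96 h, or untreated spheroids were cultured 96 h with compound. Surface measured from bright-field images; volume in voxels from 3D plots after image segmentation. Mean ± SD of three independent experiments.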

RPMI-8226 = experiment: Growth inhibition of human RPMI8226 cells after 48 hrs by SRB assay; type: functional; settings: RPMI-8226, 48 h
HL-60(TB) = experiment: Growth inhibition of human HL-60(TB) cells after 48 hrs by SRB assay; type: functional; settings: HL-60, 48 h
Hs 683 [3] = experiment: Antiproliferative activity against human Hs683 cells transfected with SIRT1/2 siRNA at IC50 for MTT assay after 72 hrs by time-lapse videomicroscopy; type: functional, cell-based
A2780cis = experiment: Antiproliferative activity against human A2780cis cells after 72 hrs by MTT assay; type: functional, cell-based; procedure, shortened: as §1
HCT-15 = experiment: Growth inhibition of human HCT15 cells after 48 hrs by SRB assay; type: functional; settings: HCT-15, 48 h
786-0 = experiment: Growth inhibition of human 786-0 cells after 48 hrs by SRB assay; type: functional; settings: 786-0, 48 h
OVCAR-5 = experiment: Growth inhibition of human OVCAR5 cells after 48 hrs by SRB assay; type: functional; settings: OVCAR-5, 48 h
SW1573 = experiment: Antiproliferative activity against human SW1573 cells after 72 hrs by MTT assay; type: functional, cell-based; procedure, shortened: as §1
[4] = Induction of senescence in human U373 cells at 5 uM after 6 days by beta-galactosidase assay relative to control; type: functional, U-373MG ATCC
Procedure, shortened: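 Cells were kept 6 days in medium containing 5 μM compound or DMSO vehicle, then stained for senescence-associated β-galactosidase activity. Blue-stained cells were counted and expressed as a percentage of total cells counted. Two independent experiments.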

UO-31 = experiment: Growth inhibition of human UO31 cells after 48 hrs by SRB assay; type: functional; settings: UO-31, 48 h
RXF 393 = experiment: Growth inhibition of human RXF393 cells after 48 hrs by SRB assay; type: functional; settings: RXF 393, 48 h
SK-OV-3 = experiment: Growth inhibition of human SKOV3 cells after 48 hrs by SRB assay; type: functional; settings: SK-OV-3, 48 h
[5] = Antiproliferative activity against human U373 cells after 72 hrs by MTT assay; type: functional, cell-based, U-373MG ATCC; settings: U373 MG; procedure, shortened: as §1
[6] = target: T1, NAD-dependent protein deacetylase sirtuin-2 (Homo sapiens); experiment: Inhibition of SIRT2 in human Hs683 cells assessed as increase of alpha-tubulin acetylation at 2.5 uM after 8 hrs by Western blotting method relative to control; type: cell-based
[7] = target: T2, NAD-dependent protein deacetylase sirtuin-1 (Homo sapiens) (UniProt Q96EB6); experiment: Inhibition of SIRT1 in human U373 cells assessed as increase of histone H4 acetylation at 5 uM after 8 hrs by Western blotting method relative to control; type: cell-based
T2 sequence (whole entry): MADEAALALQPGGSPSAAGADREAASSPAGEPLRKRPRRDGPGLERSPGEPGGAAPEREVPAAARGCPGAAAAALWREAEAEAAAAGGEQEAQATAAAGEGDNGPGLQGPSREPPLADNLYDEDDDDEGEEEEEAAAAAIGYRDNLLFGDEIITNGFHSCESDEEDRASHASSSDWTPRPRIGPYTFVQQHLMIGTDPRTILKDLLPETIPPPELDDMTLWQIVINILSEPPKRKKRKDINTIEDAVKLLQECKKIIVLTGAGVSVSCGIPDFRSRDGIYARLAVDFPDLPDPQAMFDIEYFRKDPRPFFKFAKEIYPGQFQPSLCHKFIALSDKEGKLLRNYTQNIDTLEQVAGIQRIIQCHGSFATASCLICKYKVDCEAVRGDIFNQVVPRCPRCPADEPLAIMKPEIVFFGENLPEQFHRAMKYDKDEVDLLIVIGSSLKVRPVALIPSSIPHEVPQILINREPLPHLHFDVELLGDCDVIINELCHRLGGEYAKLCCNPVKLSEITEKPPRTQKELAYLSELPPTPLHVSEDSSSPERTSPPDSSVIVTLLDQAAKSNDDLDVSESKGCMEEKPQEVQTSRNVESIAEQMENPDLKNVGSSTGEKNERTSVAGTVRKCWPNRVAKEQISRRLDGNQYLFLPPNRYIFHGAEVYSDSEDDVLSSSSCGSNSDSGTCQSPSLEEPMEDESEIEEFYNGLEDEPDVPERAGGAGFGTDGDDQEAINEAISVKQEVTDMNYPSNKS

[8] = Selectivity index, ratio of IC50 for mouse astrocytes to IC50 for human Hs683 cells
SK-MEL-2 = experiment: Growth inhibition of human SK-MEL-2 cells after 48 hrs by SRB assay; type: functional; settings: SK-MEL-2, 48 h
[9] = target: T2, NAD-dependent protein deacetylase sirtuin-1 (Homo sapiens); experiment: Inhibition of SIRT1 in human Hs683 cells assessed as increase of histone H4 acetylation after 8 hrs by Western blotting method; type: cell-based
MDA-MB-468 = experiment: Growth inhibition of human MDA-MB-468 cells after 48 hrs by SRB assay; type: functional; settings: MDA-MB-468, 48 h

SMILES: CC(C)(C)OC(=O)Nc1ccc2c(c1)C(NC(=O)Nc1cccc(C#N)c1)CC(C)(C)O2 (stereo not given)
- Activity (A2780): Active
- GI50 (U-251): 1480 nM
- GI50 (NCI-H460): 3.02 µM
- fold change (FC) [1]: 5.9
- GI50 (NCI-H322M): 21.9 µM
- inhibition (Hs 683 [2]): Active
- GI50 (RPMI-8226): 1620 nM
- GI50 (HL-60(TB)): 2570 nM
- Activity (Hs 683 [3]): Active
- Activity (A2780cis): Active
- GI50 (HCT-15): 2000 nM
- GI50 (786-0): 7.59 µM
- GI50 (OVCAR-5): 33.9 µM
- Activity (SW1573): Active
- Activity [4]: 18.2%
- GI50 (UO-31): 4.27 µM
- GI50 (RXF 393): 6.17 µM
- GI50 (SK-OV-3): 9.12 µM
- IC50 [5]: 6 to 7.5 µM
- fold change (FC) [6]: 1.2
- fold change (FC) [7]: 1.3
- Ratio IC50 [8]: >10
- GI50 (SK-MEL-2): 5.37 µM
- inhibition [9]: Dose-dependent effect
- GI50 (MDA-MB-468): 269 nM
